“Also recorded” adds a separate entry of the source. Like-named read-outs stand apart in the source and are kept apart here. Each block holds one molecule with its values, some of them ahead of it.
What was measured:
[1] = test system: L. amazonensis intracellular amastigotes; assay type: cell-based, Leishmania amazonensis; settings: read-out: intracellular amastigotes, EC50 ± SE
[2] = test system: purified L. tarentolae tubulin; experiment: turbidity tubulin polymerization assay, purified L. tarentolae tubulin; assay type: biochemical, Leishmania tarentolae; settings: read-out: L. tarentolae tubulin polymerization EC50 (estimated); 3 mg/mL tubulin, A340, 30 °C
[3] = test system: blood-stage P. falciparum; experiment: Malaria SYBR green I fluorescence; assay type: cell-based, Plasmodium falciparum; settings: read-out: P. falciparum EC50 ± SE, 3D7, MSF assay
[4] = test system: L. donovani axenic amastigotes; experiment: alamarBlue assay, L. donovani axenic amastigotes; assay type: cell-based, Leishmania donovani; settings: read-out: L. donovani axenic amastigotes, EC50 ± SE, 72 h
In short: (§1)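 Axenic amastigotes were exposed to a compound dilution series and growth was measured with 10% alamarBlue, fluorescence at 530 nm excitation and 570 nm emission. Each plate held three technical replicates, with at least three biological repeats. Percent growth relative to untreated control was plotted against log10 concentration. EC50 per repeat was fitted by sigmoidal variable-slope nonlinear regression and reported as mean ± SE.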

Neospora caninum = settings: read-out: Neospora caninum EC50; cited from earlier work
[5] = test system: L. amazonensis axenic amastigotes; assay type: cell-based, Leishmania amazonensis; settings: 24 h at the EC50 72h, densitometry of Western blots
[6] = test system: L. amazonensis promastigotes; experiment: microscopy of promastigote morphology; assay type: cell-based, Leishmania amazonensis; settings: compared to DMSO control; for increase in pear-shaped promastigotes: 48 h at the EC50 72h; for increase in flagella length: promastigotes, 24 h at the EC50 72h
[7] = test system: L. amazonensis promastigotes; experiment: alamarBlue assay, L. amazonensis promastigotes; assay type: cell-based, Leishmania amazonensis; settings: read-out: Promastigote EC50 ± SE, 72 h
[8] = test system: L. tarentolae axenic amastigotes; experiment: alamarBlue assay, L. tarentolae axenic amastigotes; assay type: cell-based, Leishmania tarentolae; settings: read-out: L. tarentolae axenic amastigotes EC50 ± SE
In short: as §1

Cryptosporidium parvum = settings: read-out: Cryptosporidium parvum EC50; cited from earlier work
[9] = test system: Entamoeba histolytica trophozoite; settings: cited from earlier work
[10] = test system: purified L. tarentolae tubulin; experiment: chemical cross-linking with SW22 probe and competition, fluorescent tubulin band; assay type: binding, Leishmania tarentolae; settings: for competition with SW22 probe for tubulin, fluorescent band: fully purified tubulin, competitor at 100-fold excess
[11] = test system: blood-stage Trypanosoma brucei; experiment: CellTiter-Glo luminescent assay, T. brucei; assay type: cell-based; settings: read-out: T. brucei EC50 ± SE
[12] = test system: L. amazonensis promastigotes and amastigotes; experiment: microscopy of cell division in L. amazonensis promastigotes and amastigotes; assay type: cell-based, Leishmania amazonensis; settings: 48 h at the EC50 72h concentration; for increase in parasites in mid-cell division, promastigotes: compared to DMSO control
[13] = test system: L. amazonensis axenic amastigotes; assay type: cell-based, Leishmania amazonensis; settings: for EC50: Leishmania amazonensis, 72 h, read-out: EC50 ± SE
L. amazonensis = experiment: paclitaxel EC50 72h for La; assay type: cell-based; settings: Leishmania amazonensis, read-out: EC50 72h for La
[14] = L. amazonensis intracellular amastigotes in RAW 264.7 cells, 72 h, luciferase

SMILES: N#Cc1nc(-c2ccccc2)oc1S(=O)(=O)c1ccc(Cl)cc1 [MMV676412]
- EC50 [1, 14]: > 2000 nM

SMILES: CCc1c(C)nc(-n2nc(C)cc2NC(=O)c2ccccc2SC)[nH]c1=O [MMV676477]
- EC50 [2]: 500 ± 100 nM
- EC50 [3]: 420 ± 19 nM
- EC50 [4]: 1300 ± 210 nM
- CC50 (RAW 264.7 cells): 2200 ± 410 nM
- EC50 (Neospora caninum): 13 nM
- proportion of cellular polymeric tubulin [5]: significantly increased
- increase in pear-shaped promastigotes [6]: 2 fold
- increase in flagella length [6]: ~ 1.5 fold
- EC50 [7]: 2400 ± 35 nM
- EC50 [8]: 11 ± 1.3 nM
- EC50 (Cryptosporidium parvum): 220 nM
- Entamoeba histolytica trophozoite proliferation at 10 μM [9]: 56%
- competition with SW22 probe for tubulin, fluorescent band [10]: significantly dimmer
- EC50 [11]: 190 ± 8.7 nM
- increase in parasites in mid-cell division, promastigotes [12]: ~ 2 fold
- EC50 [1, 14]: 500 ± 20 nM

SMILES: CSc1ccccc1C(=O)Oc1cc(C)nc(-n2nc(C)cc2N)n1 [SW10]
- CC50 (RAW 264.7 cells): > 10000 nM
- EC50 [7]: > 50000 nM
- dimming of the fluorescent tubulin band in presence of competitor ([10]; L. tarentolae tubulin still including some additional proteins, SW22 probe): No apparent dimming
- competition with SW22 probe for tubulin, fluorescent band [10]: no apparent competition
- antileishmanial activity (in words) ([13]; L. amazonensis): essentially inactive; also recorded: nearly inactive

- EC50 [7]: 6700 ± 53 nM
SMILES: C#CCOc1ccc(C(=O)c2ccc(C(=O)Nc3cc(C)nn3-c3nc(C)c(CC)c(=O)[nH]3)cc2)cc1 [SW22, N-(1-(5-ethyl-4-methyl-6-oxo-1,6-dihydropyrimidin-2-yl)-3-methyl-1H-pyra-zol-5-yl)-4-(4-(prop-2-yn-1-yloxy)benzoyl) benzamide]
- CC50 (RAW 264.7 cells): 1300 ± 42 nM

SMILES: CCc1c(C)nc(-n2nc(C)cc2NC(=O)c2ccc(F)c(Cl)c2)[nH]c1=O [SW41]
- EC50 [4]: 310 ± 38 nM
- CC50 (RAW 264.7 cells): 2400 ± 100 nM
- EC50 [7]: 780 ± 29 nM
- EC50 [1, 14]: 220 ± 13 nM

SMILES: C[C@@H]1[C@H](O)[C@@H](C)/C=C/C=C/C=C/C=C/C=C/C=C/C=C/[C@H](O[C@@H]2O[C@H](C)[C@@H](O)[C@H](N)[C@@H]2O)C[C@@H]2O[C@](O)(C[C@@H](O)C[C@@H](O)[C@H](O)CC[C@@H](O)C[C@@H](O)CC(=O)O[C@H]1C)C[C@H](O)[C@H]2C(=O)O [amphotericin B, reference compound]
- EC50 [13]: 53 ± 4.4 nM
- EC50 ([1]; Leishmania amazonensis, RAW264.7, 72 h): 65 ± 26 nM

SMILES: CC(C)(C)[C@H]1CC[C@H](CC2=C(O)C(=O)c3ccccc3C2=O)CC1 [buparvaquone]
- EC50 [13]: 12 ± 1.1 nM

SMILES: C[C@]1(COc2ccc(N3CCC(Oc4ccc(OC(F)(F)F)cc4)CC3)cc2)Cn2cc([N+](=O)[O-])nc2O1 [delamanid]
- EC50 [13]: 31 ± 3.5 nM

SMILES: CCCCCCCCCCCCCCCCOP(=O)([O-])OCC[N+](C)(C)C [miltefosine]
- increase in pear-shaped promastigotes [6]: did not affect
- increase in flagella length [6]: did not affect
- effect on L. amazonensis cell division [12]: did not affect L. amazonensis cell division
- EC50 [13]: 1200 ± 280 nM

SMILES: CC(=O)Oc1ccccc1C(=O)Nc1ncc([N+](=O)[O-])s1 [nitazoxanide]
- EC50 [13]: 590 ± 100 nM

SMILES: CC(=O)O[C@H]1C(=O)[C@@]2(C)[C@H]([C@H](OC(=O)c3ccccc3)[C@]3(O)C[C@H](OC(=O)[C@H](O)[C@@H](NC(=O)c4ccccc4)c4ccccc4)C(C)=C1C3(C)C)[C@]1(OC(C)=O)CO[C@@H]1C[C@@H]2O [paclitaxel]
- EC50 (L. amazonensis): 760 ± 8.3 nM
- EC50 [2]: 1300 ± 100 nM
- proportion of cellular polymeric tubulin [5]: significantly increased
- increase in pear-shaped promastigotes [6]: 2 fold
- increase in flagella length [6]: ~ 1.5 fold
- increase in parasites in mid-cell division, promastigotes [12]: ~ 2 fold

Reference: PMC8059355 (ACS infectious diseases, 2020)
